Assay results as given in ChEMBL document CHEMBL1153612, “Synthesis and antitumor activity of novel dithiocarbamate substituted chromones” (Eur J Med Chem, 2009).
pIC50: −log10 of the molar value.

What was measured:
HeLa = experiment: Antiproliferative activity against human HeLa cells after 72 hrs by MTT assay; type: functional, cell-based
Method in brief: (§1)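 Cells seeded at 8000 per well in 96-well plates, exposed to compound for 72 h. MTT added at 0.5 mg/mL final and incubated 4 h. Formazan dissolved in DMSO, absorbance read at 570 nm. IC50 is the concentration giving 50% reduction in cell growth, reported as the mean of three repeated experiments.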

[1] = Antiproliferative activity against human LM7 cells after 72 hrs by MTT assay; type: functional, cell-based; conditions: LM7, 72 h; method in brief: as §1
[2] = Antiproliferative activity against human MDA-MB-435S cells after 72 hrs by MTT assay; type: functional, cell-based; method in brief: as §1
SW480 [3] = experiment: Antiproliferative activity against human SW480 cells after 72 hrs by MTT assay; type: functional, cell-based; conditions: SW480, 72 h; method in brief: as §1
HEp-2 = experiment: Antiproliferative activity against human Hep2 cells after 72 hrs by MTT assay; type: functional, cell-based; conditions: HEp-2, 72 h; method in brief: as §1
MCF7 = experiment: Antiproliferative activity against human MCF7 cells after 72 hrs by MTT assay; type: functional, cell-based; conditions: MCF7, 72 h; method in brief: as §1
[4] = Cell cycle arrest in human MDA-MB-435S cells assessed as accumulation at G0/G1 phase at 0.12 uM after 48 hrs by flow cytometry; type: functional, cell-based
Method in brief: (§2)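 Cells grown to about 70% confluence in 6-well plates, then treated with compound at three concentrations for 48 h. Cell-cycle phase distribution measured by flow cytometry (FACS).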

[5] = Cell cycle arrest in human MDA-MB-435S cells assessed as accumulation at G0/G1 phase at 0.13 uM after 48 hrs by flow cytometry; type: functional, cell-based; method in brief: as §2
[6] = Cell cycle arrest in human MDA-MB-435S cells assessed as accumulation at G0/G1 phase at 0.14 uM after 48 hrs by flow cytometry; type: functional, cell-based; method in brief: as §2
[7] = Cell cycle arrest in human MDA-MB-435S cells assessed as accumulation at S phase at 0.12 uM after 48 hrs by flow cytometry; type: functional, cell-based; method in brief: as §2
[8] = Cell cycle arrest in human MDA-MB-435S cells assessed as accumulation at S phase at 0.13 uM after 48 hrs by flow cytometry; type: functional, cell-based; method in brief: as §2
[9] = Cell cycle arrest in human MDA-MB-435S cells assessed as accumulation at S phase at 0.14 uM after 48 hrs by flow cytometry; type: functional, cell-based; method in brief: as §2
[10] = Cell cycle arrest in human MDA-MB-435S cells assessed as accumulation at G2/M phase at 0.12 uM after 48 hrs by flow cytometry; type: functional, cell-based; method in brief: as §2
[11] = Cell cycle arrest in human MDA-MB-435S cells assessed as accumulation at G2/M phase at 0.13 uM after 48 hrs by flow cytometry; type: functional, cell-based; method in brief: as §2
[12] = Cell cycle arrest in human MDA-MB-435S cells assessed as accumulation at G2/M phase at 0.14 uM after 48 hrs by flow cytometry; type: functional, cell-based; method in brief: as §2
SW480 [13] = experiment: Cell cycle arrest in human SW480 cells assessed as accumulation at G0/G1 phase at 0.5 uM after 48 hrs by flow cytometry; type: functional; method in brief: as §2
SW480 [14] = experiment: Cell cycle arrest in human SW480 cells assessed as accumulation at G0/G1 phase at 0.7 uM after 48 hrs by flow cytometry; type: functional; method in brief: as §2
SW480 [15] = experiment: Cell cycle arrest in human SW480 cells assessed as accumulation at G0/G1 phase at 1 uM after 48 hrs by flow cytometry; type: functional; method in brief: as §2
SW480 [16] = experiment: Cell cycle arrest in human SW480 cells assessed as accumulation at S phase at 0.5 uM after 48 hrs by flow cytometry; type: functional; method in brief: as §2
SW480 [17] = experiment: Cell cycle arrest in human SW480 cells assessed as accumulation at S phase at 0.7 uM after 48 hrs by flow cytometry; type: functional; method in brief: as §2
SW480 [18] = experiment: Cell cycle arrest in human SW480 cells assessed as accumulation at S phase at 1 uM after 48 hrs by flow cytometry; type: functional; method in brief: as §2
SW480 [19] = experiment: Cell cycle arrest in human SW480 cells assessed as accumulation at G2/M phase at 0.5 uM after 48 hrs by flow cytometry; type: functional; method in brief: as §2
SW480 [20] = experiment: Cell cycle arrest in human SW480 cells assessed as accumulation at G2/M phase at 0.7 uM after 48 hrs by flow cytometry; type: functional; method in brief: as §2
SW480 [21] = experiment: Cell cycle arrest in human SW480 cells assessed as accumulation at G2/M phase at 1 uM after 48 hrs by flow cytometry; type: functional; method in brief: as §2

Compound	pIC50 (HeLa)	pIC50 [1]	pIC50 [2]	pIC50 (SW480 [3])	pIC50 (HEp-2)	pIC50 (MCF7)	also measured
O=c1c(CSC(=S)N2CCCCC2)coc2ccc(Cl)cc12	6.36	6.07	6.62	6.10	6.55	6.42	Activity [4]: 60.8%; Activity [5]: 58.7%; Activity [6]: 41.6%; Activity [7]: 25.3%; Activity [8]: 20.7%; Activity [9]: 33.6%; Activity [10]: 13.9%; Activity [11]: 20.6%; Activity [12]: 24.9%
Cc1ccc2occ(CSC(=S)N(C(C)C)C(C)C)c(=O)c2c1	5.85	5.20	6.62	< 4.60	6.15	5.18	
Cc1ccc2occ(CSC(=S)N3CCCCC3)c(=O)c2c1	< 4.60	5.29	5.77	< 4.60	6.05	6.10	
CN(C(=S)SCc1coc2ccccc2c1=O)c1ccccc1	< 4.60	< 4.60	< 4.60	< 4.60	< 4.60	< 4.60	
O=c1c(Cl)c(CSC(=S)N2CCCCC2)oc2ccccc12	5.01	5.48	6.11	6.16	6.03	6.00	Activity (SW480 [13]): 39.39%; Activity (SW480 [14]): 36.84%; Activity (SW480 [15]): 26.51%; Activity (SW480 [16]): 37.84%; Activity (SW480 [17]): 35.2%; Activity (SW480 [18]): 34.22%; Activity (SW480 [19]): 27.77%; Activity (SW480 [20]): 27.96%; Activity (SW480 [21]): 39.27%
COc1ccc2c(=O)cc(CSC(=S)N3CCCCC3)oc2c1	4.92	5.30	5.82	5.64	5.82	5.00	
CCOC(=O)c1cc(=O)c2cc(CSC(=S)N(C(C)C)C(C)C)ccc2o1	< 4.60	< 4.60	5.09	< 4.60	4.80	< 4.60	
CC(C)N(C(=S)SCc1cc(=O)c2cc(Cl)ccc2o1)C(C)C	< 4.52	< 4.52	< 4.60	< 4.60	4.64	< 4.60	
CC(C)N(C(=S)SCc1coc2ccccc2c1=O)C(C)C	< 4.52	4.66	5.10	5.17	5.52	< 4.52	
Cc1ccc2occ(CSC(=S)N3CCCC3)c(=O)c2c1	5.36	5.47	5.72	5.23	5.44	4.38	
O=c1c(SC(=S)N2CCCC2)coc2ccc(Cl)cc12	4.79	4.61	4.62	< 4.60	4.59	< 4.60	
COc1ccc2c(=O)c(CSC(=S)N(C(C)C)C(C)C)coc2c1	5.27	5.33	5.74	5.32	5.05	< 4.40	
